Results from ChEMBL document CHEMBL4308900, “Synthesis and identification of 2,4-bisanilinopyrimidines bearing 2,2,6,6-tetramethylpiperidine-N-oxyl as potential Aurora A inhibitors” (Bioorg Med Chem, 2019).
Calls of active or inactive are those of the source. The rule behind the calls is not given here.

Assays:
HeLa [1] = assay: Cell cycle arrest in human HeLa cells assessed as accumulation at G1 phase at 1 uM after 12 hrs by propidium iodide staining-based flow cytometric analysis (reference value: 70.68%); format: functional
Summary of the method: (§1)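 HeLa cells exposed 12 h to 1 or 5 μM compound diluted from DMSO (DMSO control), fixed, stained with propidium iodide; DNA content measured by flow cytometry and G1, S, G2/M fractions calculated from the DNA histogram.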

HeLa [2] = assay: Antiproliferative activity against human HeLa cells after 48 hrs by MTT assay; format: functional
Summary of the method: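 MTT assay: cells attached 4–6 h at 37 °C, 5% CO2, then exposed 48 h to graded concentrations from DMSO stocks; 5 mg/mL MTT added for 4 h, formazan dissolved in DMSO, absorbance at 490 nm. GI50 from log plot of percent of control versus concentration; mean of three independent experiments.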

HeLa [3] = assay: Induction of apoptosis in human HeLa cells assessed as necrotic cells at 1 uM after 12 hrs by Annexin V-FITC/propidium iodide staining-based flow cytometric analysis (reference value: 5.92%); format: functional
HeLa [4] = assay: Induction of apoptosis in human HeLa cells assessed as downregulation of Bcl-2 protein expression up to 5 uM after 12 hrs by Western blot analysis; format: functional, cell-based
Summary of the method: (§2)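 HeLa cells treated 12 h (0.1, 1, 5 μM for apoptosis proteins); lysed in Tris pH 7.5/NP-40/SDS buffer with protease inhibitors, equal protein on 10% SDS-PAGE, PVDF, 5% BSA block, primary antibodies overnight at 4 °C, β-actin loading control; mean ± SD.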

HeLa [5] = assay: Induction of apoptosis in human HeLa cells assessed as late apoptotic cells at 0.1 uM after 12 hrs by Annexin V-FITC/propidium iodide staining-based flow cytometric analysis (reference value: 2.32%); format: functional
Aurora kinase B = Aurora kinase B (Homo sapiens, UniProt Q96GD4); assay: Inhibition of Aurora B phosphorylation at Thr232 residue in human HeLa cells after 12 hrs by ELISA; format: cell-based
Aurora kinase B, sequence (Q96GD4 whole entry): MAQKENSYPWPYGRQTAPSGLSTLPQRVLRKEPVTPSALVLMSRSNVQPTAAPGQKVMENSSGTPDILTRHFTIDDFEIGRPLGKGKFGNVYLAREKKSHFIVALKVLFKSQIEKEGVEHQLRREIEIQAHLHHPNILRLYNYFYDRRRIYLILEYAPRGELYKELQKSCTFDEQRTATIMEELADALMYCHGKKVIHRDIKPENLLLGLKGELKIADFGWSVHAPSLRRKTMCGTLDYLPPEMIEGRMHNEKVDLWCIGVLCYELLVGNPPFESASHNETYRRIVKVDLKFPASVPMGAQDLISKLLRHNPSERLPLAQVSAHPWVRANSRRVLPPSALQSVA

HeLa [6] = assay: Induction of apoptosis in human HeLa cells assessed as early apoptotic cells at 5 uM after 12 hrs by Annexin V-FITC/propidium iodide staining-based flow cytometric analysis (reference value: 0.75%); format: functional
HeLa [7] = assay: Cell cycle arrest in human HeLa cells assessed as accumulation at G2/M phase at 5 uM after 12 hrs by propidium iodide staining-based flow cytometric analysis (reference value: 23.57%); format: functional; summary of the method: as §1
HeLa [8] = assay: Cell cycle arrest in human HeLa cells assessed as accumulation at G1 phase at 5 uM after 12 hrs by propidium iodide staining-based flow cytometric analysis (reference value: 70.68%); format: functional; summary of the method: as §1
HeLa [9] = assay: Induction of apoptosis in human HeLa cells assessed as late apoptotic cells at 5 uM after 12 hrs by Annexin V-FITC/propidium iodide staining-based flow cytometric analysis (reference value: 2.32%); format: functional
HeLa [10] = assay: Cell cycle arrest in human HeLa cells assessed as decrease in accumulation at G1 phase after 12 hrs by propidium iodide staining-based flow cytometric analysis; format: functional; summary of the method: as §1
HeLa [11] = assay: Cell cycle arrest in human HeLa cells assessed as decrease in cdc2 protein expression up to 5 uM after 12 hrs by Western blot analysis; format: functional, cell-based; summary of the method: as §2
HeLa [12] = assay: Induction of apoptosis in human HeLa cells assessed as upregulation of caspase-9 protein expression up to 5 uM after 12 hrs by Western blot analysis; format: functional, cell-based; summary of the method: as §2
HeLa [13] = assay: Induction of apoptosis in human HeLa cells assessed as viable cells at 0.1 uM after 12 hrs by Annexin V-FITC/propidium iodide staining-based flow cytometric analysis (reference value: 91.02%); format: functional; settings: read-out: Activity
HeLa [14] = assay: Induction of apoptosis in human HeLa cells assessed as upregulation of Bax protein expression up to 5 uM after 12 hrs by Western blot analysis; format: functional, cell-based; summary of the method: as §2
Aurora kinase A = biological target: T1, Aurora kinase A (Homo sapiens, UniProt O14965); assay: Inhibition of Aurora A (unknown origin) using kemptide acetate salt as substrate after 30 mins by kinase-Glo luminescence method
T1 sequence (O14965 whole entry): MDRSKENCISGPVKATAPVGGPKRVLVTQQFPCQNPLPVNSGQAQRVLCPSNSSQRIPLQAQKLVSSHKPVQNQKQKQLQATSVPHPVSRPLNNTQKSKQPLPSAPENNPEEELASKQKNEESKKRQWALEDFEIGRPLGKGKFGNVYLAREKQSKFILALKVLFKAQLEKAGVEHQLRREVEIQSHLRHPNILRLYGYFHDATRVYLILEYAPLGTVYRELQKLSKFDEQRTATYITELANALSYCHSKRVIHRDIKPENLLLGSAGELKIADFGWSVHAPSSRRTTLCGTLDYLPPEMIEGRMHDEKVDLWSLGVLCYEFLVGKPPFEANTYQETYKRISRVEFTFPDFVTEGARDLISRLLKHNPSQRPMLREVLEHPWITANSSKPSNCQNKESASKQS

HeLa [15] = assay: Cell cycle arrest in human HeLa cells assessed as accumulation at G2/M phase at 1 uM after 12 hrs by propidium iodide staining-based flow cytometric analysis (reference value: 23.57%); format: functional; summary of the method: as §1
HeLa [16] = assay: Induction of apoptosis in human HeLa cells assessed as upregulation of Bad protein expression up to 5 uM after 12 hrs by Western blot analysis; format: functional, cell-based; summary of the method: as §2

CC1(C)CC(NC(=O)c2ccc(Nc3ncc(F)c(Nc4ccc(C(=O)Nc5ccccc5Cl)cc4)n3)cc2)CC(C)(C)N1[O]
Activity (HeLa [1]): 48%
GI50 (HeLa [2]): 400 nM
Activity (HeLa [3]): 9.93%
Activity (HeLa [4]): Active
Activity (HeLa [5]): 2.94%
IC50 (Aurora kinase B): 538 nM
Activity (HeLa [6]): 4.85%
Activity (HeLa [7]): 60.33%
Activity (HeLa [8]): 39.67%
Activity (HeLa [9]): 16.66%
Activity (HeLa [10]): Dose-dependent effect
Activity (HeLa [11]): Active
Activity (HeLa [12]): Active
viability at 0.1 µM (HeLa [13]): 90.3%
Activity (HeLa [14]): Active
IC50 (Aurora kinase A): 0.06 nM
Activity (HeLa [15]): 40.67%
Activity (HeLa [16]): Active
